This passage reports IC50 results from BindingDB's records for doi:10.1021/acs.jmedchem.9b01336 (University of Naples Federico II, 2020).

The structures appear in SMILES notation.

In test [1] the target is T1, Proto-oncogene tyrosine-protein kinase receptor Ret (Homo sapiens, UniProt P07949). Put plainly: Inhibition of CCDC6/RET in human LC2/ad cells assessed as reduction in cell proliferation supplemented with fresh medium containing compound for every 2 to 3 days and measured during compound dosing.
Target sequence in this assay (P07949 whole entry, looked up, canonical isoform): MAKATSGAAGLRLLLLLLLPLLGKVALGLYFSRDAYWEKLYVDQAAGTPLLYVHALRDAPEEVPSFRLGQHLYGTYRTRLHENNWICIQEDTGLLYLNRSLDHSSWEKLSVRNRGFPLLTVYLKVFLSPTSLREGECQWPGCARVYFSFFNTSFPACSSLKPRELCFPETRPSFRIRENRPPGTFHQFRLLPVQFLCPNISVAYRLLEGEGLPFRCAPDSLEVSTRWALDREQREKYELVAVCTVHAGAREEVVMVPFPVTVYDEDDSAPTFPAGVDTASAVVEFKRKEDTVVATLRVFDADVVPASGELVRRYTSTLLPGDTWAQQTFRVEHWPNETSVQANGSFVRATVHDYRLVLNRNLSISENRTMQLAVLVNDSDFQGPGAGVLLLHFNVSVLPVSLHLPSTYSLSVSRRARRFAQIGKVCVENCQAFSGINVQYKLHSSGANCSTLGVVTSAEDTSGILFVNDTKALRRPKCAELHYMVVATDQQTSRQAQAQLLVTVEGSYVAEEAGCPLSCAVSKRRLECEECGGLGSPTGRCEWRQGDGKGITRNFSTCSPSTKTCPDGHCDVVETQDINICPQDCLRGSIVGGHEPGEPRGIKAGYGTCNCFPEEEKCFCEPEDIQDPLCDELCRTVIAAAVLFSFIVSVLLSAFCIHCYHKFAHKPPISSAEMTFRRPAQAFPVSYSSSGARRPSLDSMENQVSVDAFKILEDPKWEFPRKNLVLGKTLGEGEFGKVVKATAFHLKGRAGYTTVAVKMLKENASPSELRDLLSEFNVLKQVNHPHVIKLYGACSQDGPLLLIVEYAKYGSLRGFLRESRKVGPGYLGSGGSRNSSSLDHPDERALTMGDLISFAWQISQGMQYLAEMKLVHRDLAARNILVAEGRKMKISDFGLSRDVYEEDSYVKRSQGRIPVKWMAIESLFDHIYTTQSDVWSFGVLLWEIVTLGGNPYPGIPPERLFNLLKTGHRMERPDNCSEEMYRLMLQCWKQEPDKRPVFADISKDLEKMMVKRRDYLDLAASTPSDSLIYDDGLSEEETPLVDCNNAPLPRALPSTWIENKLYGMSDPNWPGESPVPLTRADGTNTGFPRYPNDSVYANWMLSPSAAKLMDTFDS
The nature of test [2]: Inhibition of RET isoform 9 C634Y mutant (unknown origin) expressed in mouse NIH/3T3 cells assessed as reduction in cell proliferation supplemented with fresh medium containing compound for every 2 to 3 days measured at 2 days interval during compound dosing.
The target of test [3] is T1, Proto-oncogene tyrosine-protein kinase receptor Ret. The test can be described thus: Inhibition of RET isoform 9 M918T mutant in human MZ-CRC-1 cells assessed as reduction in cell proliferation supplemented with fresh medium containing compound for every 2 to 3 days and measured during compound dosing. In outline: (§1)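 TT (200000/well) or MZ-CRC-1 (100000/well) seeded in 10% FCS; drug or vehicle from next day, refreshed every 2–3 days; counted every 2–3 days; IC50 by curve fitting of last-day growth.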
Target sequence in this assay (P07949 29-1114 M918T limits assumed): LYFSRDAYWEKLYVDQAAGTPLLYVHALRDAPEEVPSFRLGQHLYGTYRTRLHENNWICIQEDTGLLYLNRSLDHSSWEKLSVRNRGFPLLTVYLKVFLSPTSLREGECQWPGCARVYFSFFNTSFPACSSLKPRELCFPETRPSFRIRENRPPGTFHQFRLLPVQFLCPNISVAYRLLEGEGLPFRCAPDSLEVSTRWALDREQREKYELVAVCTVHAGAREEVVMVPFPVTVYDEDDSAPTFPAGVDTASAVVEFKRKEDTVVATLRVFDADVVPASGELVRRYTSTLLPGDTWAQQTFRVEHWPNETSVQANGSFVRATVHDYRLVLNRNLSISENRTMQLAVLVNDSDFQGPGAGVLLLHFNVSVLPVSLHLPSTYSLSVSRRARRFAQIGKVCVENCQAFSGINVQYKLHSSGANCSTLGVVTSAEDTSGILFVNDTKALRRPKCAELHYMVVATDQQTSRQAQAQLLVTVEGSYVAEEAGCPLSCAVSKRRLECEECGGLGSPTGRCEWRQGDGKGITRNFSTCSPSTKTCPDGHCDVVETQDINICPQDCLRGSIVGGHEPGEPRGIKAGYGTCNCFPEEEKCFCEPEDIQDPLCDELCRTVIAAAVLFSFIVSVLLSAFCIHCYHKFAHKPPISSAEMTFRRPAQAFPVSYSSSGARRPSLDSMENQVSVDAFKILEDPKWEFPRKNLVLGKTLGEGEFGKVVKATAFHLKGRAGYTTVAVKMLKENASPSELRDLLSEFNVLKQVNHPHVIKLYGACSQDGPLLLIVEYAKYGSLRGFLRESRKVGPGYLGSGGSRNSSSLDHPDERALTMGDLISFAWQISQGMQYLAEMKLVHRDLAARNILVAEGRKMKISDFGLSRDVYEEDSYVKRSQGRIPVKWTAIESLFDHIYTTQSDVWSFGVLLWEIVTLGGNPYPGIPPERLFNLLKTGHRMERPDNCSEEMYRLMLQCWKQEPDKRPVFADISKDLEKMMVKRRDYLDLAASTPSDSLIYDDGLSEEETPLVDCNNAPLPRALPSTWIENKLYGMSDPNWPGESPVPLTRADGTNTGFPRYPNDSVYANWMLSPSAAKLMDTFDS

Test [4] in a line: Inhibition of RET isoform 15 C634R mutant (unknown origin) expressed in mouse BAF3 cells assessed as reduction in cell proliferation supplemented with fresh medium containing compound for every 2 to 3 days and measured daily.
Test [5] has as its target T1, Proto-oncogene tyrosine-protein kinase receptor Ret. The test can be described thus: Inhibition of RET isoform 9 C634W mutant in human TT cells assessed as reduction in cell proliferation supplemented with fresh medium containing compound for every 2 to 3 days and measured during compound dosing. In outline:
as §1
Target sequence in this assay (P07949 29-1114 C634W limits assumed): as the sequence (P07949 29-1114 M918T limits assumed) above, with C606W, T890M counted along it

Test [6] can be described thus: Inhibition of RET isoform 15 M918T mutant (unknown origin) expressed in mouse BAF3 cells assessed as reduction in cell proliferation supplemented with fresh medium containing compound for every 2 to 3 days and measured daily.
The target in test [7] is T1, Proto-oncogene tyrosine-protein kinase receptor Ret. The test can be described thus: Inhibition of CCDC6/RET in human TPC1 cells assessed as reduction in cell proliferation supplemented with fresh medium containing compound for every 2 to 3 days and measured during compound dosing.
Target sequence in this assay (P07949 whole entry, looked up, canonical isoform): as the sequence (P07949 whole entry, looked up, canonical isoform) above

For `CC(C)(C)c1cc(NC(=O)Cc2ccc(-n3cnc4cc(-c5ccc(S(C)(=O)=O)cc5)ccc43)cc2)no1`, the IC50 (usually the point on the concentration scale where inhibition reaches its midpoint) was 0.67 nM in test [1]; 4.2 nM in test [2]; 0.67 nM in test [3]; 1.7 nM in test [4]; 0.67 nM in test [5]; 1.6 nM in test [6]. Also, the IC50 in test [7] stood at 0.67 nM.
